Data: ChEMBL document CHEMBL1817610, “Synthesis and SAR requirements of adamantane-colchicine conjugates with both microtubule depolymerizing and tubulin clustering activities” (Bioorg Med Chem, 2011)
Calls of active or inactive are those of the source. No cut-off for these calls is given here.

Experiments:
[1] = test system: A549; experiment: Cytotoxicity against human A549 cells after 24 hrs by MTT assay; format: functional, cell-based; details: A549, 24 h
How it was run: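 A549 cells kept in DMEM with 10% FBS and 1% penicillin/streptomycin at 37 °C, 5% CO2, then seeded at 3 × 10³ per well. Exposure 24 h to test agents at 1–12000 nM (DMSO stocks; 0.4% DMSO negative control), 8 wells per concentration. Surviving cells counted by colorimetric MTT (5 mg/mL in PBS). EC50 averaged over three to six experiments.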

[2] = test system: A549; experiment: Effect on microtubule network in human A549 cells assessed as microtubule depolymerization and tubulin clustering at 1 uM after 8 hrs by immunofluorescence microscopic analysis; format: functional, cell-based
How it was run: (§1)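 A549 cells grown on 11 mm glass coverslips at 2 × 10⁴ cells each. Exposure to compounds at 1 and 5 µM for 8 h at 37 °C, 5% CO2, with 0.5% DMSO as negative control. Cells fixed in 4% paraformaldehyde and stained with mouse monoclonal anti-α-tubulin, then Alexa Fluor488 goat anti-mouse IgG (1:200). Fluorescence microscopy, effect scored semi-quantitatively by '+' grades.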

[3] = test system: A549; experiment: Effect on microtubule network in human A549 cells assessed as microtubule depolymerization at 1 uM after 8 hrs by immunofluorescence microscopic analysis; format: functional, cell-based; how it was run: as §1
[4] = test system: A549 (Homo sapiens); experiment: Effect on microtubule network in human A549 cells assessed as tubulin clustering formation after 8 hrs by immunofluorescence microscopic analysis
[5] = test system: A549; experiment: Effect on microtubule network in human A549 cells assessed as microtubule depolymerization and tubulin clustering at 5 uM after 8 hrs by immunofluorescence microscopic analysis; format: functional, cell-based; how it was run: as §1
[6] = species on record: Bos taurus; experiment: Inhibition of bovine brain tubulin polymerization after 1 hr
How it was run: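 Purified bovine brain tubulin polymerized with 10% DMSO present and test agent at 10 µM. Incubation 1 h, then preparations examined by Allen video-enhanced microscopy.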

[7] = test system: A549; experiment: Effect on microtubule network in human A549 cells assessed as microtubule binding at 1 uM after 8 hrs by immunofluorescence microscopic analysis; format: functional, cell-based

Structure (SMILES) | EC50 [1] [nM] | Activity [2] | further results
COc1cc2c(c(OC)c1OC)-c1ccc(OC)c(=O)cc1[C@@H](NC(=O)CCCCCC(=O)OC1CCCCC1)CC2 | 4.8 | Active | 
COc1cc2c(c(OC)c1OC)-c1ccc(OC)c(=O)cc1[C@@H](NC(=O)CCCC(=O)OC1C3CC4CC(C3)CC1C4)CC2 (stereo not given in full) | 200 |  | Activity [3]: Active
COc1cc2c(c(OC)c1OC)-c1ccc(OC)c(=O)cc1[C@@H](NC(=O)CCCCCC(=O)OC13CC4CC(CC(C4)C1)C3)CC2 | 11 | Active | 
COc1cc2c(c(OC)c1OC)-c1ccc(OC)c(=O)cc1[C@@H](NC(=O)CCCCCCCC(=O)OC1C3CC4CC(C3)CC1C4)CC2 (stereo not given in full) | 3800 | Active | 
COc1cc2c(c(OC)c1OC)-c1ccc(OC)c(=O)cc1[C@@H](NC(=O)CCCCCC(=O)OC1C3CC4CC(C3)CC1C4)CC2 (stereo not given in full) | 6 | Active | Activity [4]: Active
COc1cc2c(c(OC)c1OC)-c1ccc(OC)c(=O)cc1[C@@H](NC(=O)CCCCCCC(=O)OC1C3CC4CC1CC(OC(=O)[C@H](O)[C@@H](NC(=O)OC(C)(C)C)c1ccccc1)(C4)C3)CC2 (mixture of isomers) | 2 | Active | 
COc1cc2c(c(OC)c1OC)-c1ccc(OC)c(=O)cc1[C@@H](NC(=O)CCCCCC(=O)OC1C3CC4CC1CC(OC(=O)[C@H](O)[C@@H](NC(=O)OC(C)(C)C)c1ccccc1)(C4)C3)CC2 (mixture of isomers) | 73 | Active | Activity [5]: Active; inhibition [6]: Active
COc1cc2c(c(OC)c1OC)-c1ccc(OC)c(=O)cc1[C@@H](NC(=O)CCCCCCCC(=O)OC13CC4CC(CC(C4)C1)C3)CC2 | 29 |  | 
COc1cc2c(c(OC)c1OC)-c1ccc(OC)c(=O)cc1[C@@H](NC(=O)CCCCCCCCCCCOC(=O)[C@H](O)[C@@H](NC(=O)OC(C)(C)C)c1ccccc1)CC2 | 41 | Active | 
COc1cc2c(c(OC)c1OC)-c1ccc(OC)c(=O)cc1[C@@H](NC(C)=O)CC2 [COLCHICINE] | 27 |  | Activity [3]: Active
COc1cc2c(c(OC)c1OC)-c1ccc(OC)c(=O)cc1[C@@H](NC(=O)CCCCCC(=O)OC(C)C)CC2 | 30 | Active | 
COc1cc2c(c(OC)c1OC)-c1ccc(OC)c(=O)cc1[C@@H](NC(=O)CCCCCCC(=O)OC1C3CC4CC(C3)CC1C4)CC2 (stereo not given in full) | 5 | Active | 
COc1cc2c(c(OC)c1OC)-c1ccc(OC)c(=O)cc1[C@@H](NC(=O)CCCC(=O)OC1C3CC4CC1CC(OC(=O)[C@H](O)[C@@H](NC(=O)OC(C)(C)C)c1ccccc1)(C4)C3)CC2 (mixture of isomers) | 220 |  | 
CC(=O)O[C@H]1C(=O)[C@@]2(C)[C@H]([C@H](OC(=O)c3ccccc3)[C@]3(O)C[C@H](OC(=O)[C@H](O)[C@@H](NC(=O)c4ccccc4)c4ccccc4)C(C)=C1C3(C)C)[C@]1(OC(C)=O)CO[C@@H]1C[C@@H]2O [PACLITAXEL] | 4.6 |  | Activity [7]: Active
COc1cc2c(c(OC)c1OC)-c1ccc(OC)c(=O)cc1[C@@H](NC(=O)CCCCC(=O)OC1C3CC4CC(C3)CC1C4)CC2 (stereo not given in full) | 830 | Active | 
COc1cc2c(c(OC)c1OC)-c1ccc(OC)c(=O)cc1[C@@H](NC(=O)CCCCCC(=O)Oc1ccccc1)CC2 | 5700 |  | Activity [3]: Active
COC(=O)CCCCCC(=O)N[C@H]1CCc2cc(OC)c(OC)c(OC)c2-c2ccc(OC)c(=O)cc21 | 32 |  | Activity [3]: Active
